Measurements published in ChEMBL document CHEMBL1156002, “Synthesis, Raman, FT-IR, NMR spectroscopic characterization, antimicrobial activity, cytotoxicity and DNA binding of new mixed aza-oxo-thia macrocyclic compounds” (2009).

Key:
Type in all cases: functional
[1] = system: Klebsiella pneumoniae; assay: Antibacterial activity against Klebsiella pneumoniae UC57 at 30 ug after 24 hrs by agar disk diffusion assay; conditions: UC57, 24 h, read-out: IZ
In short: (§1)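 Disk diffusion with sterile 6 mm discs loaded with DMSO solutions of the test agents and placed on inoculated agar. Bacteria were pre-grown in Nutrient Broth at 30 °C for 24 h, and plates were incubated at 35 °C for 24 h. Each plate carried a reference antibiotic disc matched to the organism, and a DMSO-only solvent control was run.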

[2] = system: Bacillus cereus; assay: Antibacterial activity against Bacillus cereus ATCC 7064 at 30 ug after 24 hrs by agar disk diffusion assay; conditions: ATCC 7064, 24 h, read-out: IZ; in short: as §1
[3] = system: Staphylococcus aureus; assay: Antibacterial activity against Staphylococcus aureus ATCC 6538 at 30 ug after 24 hrs by agar disk diffusion assay; conditions: ATCC 6538, 24 h, read-out: IZ
In short: (§2)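 Sterile 6 mm paper discs were loaded with ligand solution freshly prepared in DMSO and placed on inoculated agar. The inoculum came from broth cultures: bacteria in Nutrient Broth at 30 °C for 24 h, yeasts in Malt Extract Broth for 48 h. Plates were incubated at 35 °C for 24 h (bacteria) or 25 °C for 72 h (yeasts). A DMSO solvent control and a reference antibiotic disc were included on each plate.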

[4] = system: Listeria monocytogenes; assay: Antibacterial activity against Listeria monocytogenes ATCC 15313 at 30 ug after 24 hrs by agar disk diffusion assay; conditions: ATCC 15313, 24 h, read-out: IZ; in short: as §1
[5] = system: Mycolicibacterium smegmatis; assay: Antibacterial activity against Mycobacterium smegmatis CCM 2067 at 30 ug after 24 hrs by agar disk diffusion assay; conditions: CCM 2067, 24 h, read-out: IZ; in short: as §1
[6] = system: Escherichia coli; assay: Antibacterial activity against Escherichia coli ATCC 11230 at 30 ug after 24 hrs by agar disk diffusion assay; conditions: ATCC 11230, 24 h, read-out: IZ
In short: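 Bacteria pre-grown in Nutrient Broth at 30 °C for 24 h. Sterile 6 mm discs loaded with compound solutions freshly made in DMSO were placed on inoculated agar and incubated at 35 °C for 24 h. The medium was supplemented with DMSO as a solvent control, and an appropriate reference antibiotic disc was added to each plate.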

[7] = system: Micrococcus luteus; assay: Antibacterial activity against Micrococcus luteus La 2971 at 30 ug after 24 hrs by agar disk diffusion assay; conditions: La 2971, 24 h, read-out: IZ; in short: as §1
[8] = system: Proteus vulgaris; assay: Antibacterial activity against Proteus vulgaris ATCC 8427 at 30 ug after 24 hrs by agar disk diffusion assay; conditions: ATCC 8427, 24 h, read-out: IZ; in short: as §1
[9] = system: Pseudomonas aeruginosa; assay: Antibacterial activity against Pseudomonas aeruginosa ATCC 27853 at 30 ug after 24 hrs by agar disk diffusion assay; conditions: ATCC 27853, 24 h, read-out: IZ; in short: as §1
[10] = system: Candida albicans; assay: Antifungal activity against Candida albicans ATCC 10231 at 20 ug after 72 hrs by agar disk diffusion assay; conditions: ATCC 10231, 72 h, read-out: IZ
In short: (§3)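 Yeasts were pre-grown in Malt Extract Broth for 48 h. Sterile 6 mm discs loaded with compound solutions freshly made in DMSO were placed on inoculated agar and incubated at 25 °C for 72 h. The medium was supplemented with DMSO as a solvent control, and an appropriate reference antifungal disc was added to each plate.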

[11] = system: Kluyveromyces marxianus; assay: Antifungal activity against Kluyveromyces fragilis NRRL 2415 at 20 ug after 72 hrs by agar disk diffusion assay; conditions: NRRL 2415, 72 h, read-out: IZ; in short: as §3
[12] = system: Debaryomyces hansenii; assay: Antifungal activity against Debaryomyces hansenii DSM 70238 at 20 ug after 72 hrs by agar disk diffusion assay; conditions: DSM 70238, 72 h, read-out: IZ; in short: as §3
[13] = system: Hanseniaspora guilliermondii; assay: Antifungal activity against Hanseniaspora guilliermondii DSM 3432 at 20 ug after 72 hrs by agar disk diffusion assay; conditions: DSM 3432, 72 h, read-out: IZ; in short: as §3
[14] = system: Rhodotorula mucilaginosa; assay: Antifungal activity against Rhodotorula rubra DSM 70403 at 20 ug after 72 hrs by agar disk diffusion assay; conditions: DSM 70403, 72 h, read-out: IZ; in short: as §3
[15] = system: Escherichia coli; assay: Antibacterial activity against Escherichia coli ATCC 11230 at 10 ug after 24 hrs by agar disk diffusion assay; conditions: ATCC 11230, 24 h, read-out: IZ; in short: as §1
[16] = system: Klebsiella pneumoniae; assay: Antibacterial activity against Klebsiella pneumoniae UC57 at 10 ug after 24 hrs by agar disk diffusion assay; conditions: UC57, 24 h, read-out: IZ; in short: as §1
[17] = system: Mycolicibacterium smegmatis; assay: Antibacterial activity against Mycobacterium smegmatis CCM 2067 at 10 ug after 24 hrs by agar disk diffusion assay; conditions: CCM 2067, 24 h, read-out: IZ; in short: as §1
[18] = system: Pseudomonas aeruginosa; assay: Antibacterial activity against Pseudomonas aeruginosa ATCC 27853 at 10 ug after 24 hrs by agar disk diffusion assay; conditions: ATCC 27853, 24 h, read-out: IZ; in short: as §1
[19] = system: Proteus vulgaris; assay: Antibacterial activity against Proteus vulgaris ATCC 8427 at 10 ug after 24 hrs by agar disk diffusion assay; conditions: ATCC 8427, 24 h, read-out: IZ; in short: as §1
[20] = system: Micrococcus luteus; assay: Antibacterial activity against Micrococcus luteus La 2971 at 10 ug after 24 hrs by agar disk diffusion assay; conditions: La 2971, 24 h, read-out: IZ; in short: as §1
[21] = system: Listeria monocytogenes; assay: Antibacterial activity against Listeria monocytogenes ATCC 15313 at 10 ug after 24 hrs by agar disk diffusion assay; conditions: ATCC 15313, 24 h, read-out: IZ; in short: as §1
[22] = system: Staphylococcus aureus; assay: Antibacterial activity against Staphylococcus aureus ATCC 6538 at 10 ug after 24 hrs by agar disk diffusion assay; conditions: ATCC 6538, 24 h, read-out: IZ; in short: as §2
[23] = system: Bacillus cereus; assay: Antibacterial activity against Bacillus cereus ATCC 7064 at 10 ug after 24 hrs by agar disk diffusion assay; conditions: ATCC 7064, 24 h, read-out: IZ; in short: as §1
[24] = system: Listeria monocytogenes; assay: Antibacterial activity against Listeria monocytogenes ATCC 15313 after 24 hrs by broth micro dilution method
[25] = system: Staphylococcus aureus; assay: Antibacterial activity against Staphylococcus aureus ATCC 6538 after 24 hrs by broth micro dilution method
[26] = system: Bacillus cereus; assay: Antibacterial activity against Bacillus cereus ATCC 7064 after 24 hrs by broth micro dilution method
[27] = system: Micrococcus luteus; assay: Antibacterial activity against Micrococcus luteus La 2971 after 24 hrs by broth micro dilution method
[28] = system: Proteus vulgaris; assay: Antibacterial activity against Proteus vulgaris ATCC 8427 after 24 hrs by broth micro dilution method
[29] = system: Escherichia coli; assay: Antibacterial activity against Escherichia coli ATCC 11230 after 24 hrs by broth micro dilution method
[30] = system: Pseudomonas aeruginosa; assay: Antibacterial activity against Pseudomonas aeruginosa ATCC 27853 after 24 hrs by broth micro dilution method
[31] = system: Klebsiella pneumoniae; assay: Antibacterial activity against Klebsiella pneumoniae UC57 after 24 hrs by broth micro dilution method
[32] = system: Mycolicibacterium smegmatis; assay: Antibacterial activity against Mycobacterium smegmatis CCM 2067 after 24 hrs by broth micro dilution method

Compound: CO/N=C(\C(=O)N[C@@H]1C(=O)N2C(C(=O)O)=C(COC(C)=O)CS[C@H]12)c1csc(N)n1 [CEFOTAXIME]
- zone of inhibition at 30 µg/disc [1]: 13 mm
- zone of inhibition at 30 µg/disc [2]: 54 mm
- zone of inhibition at 30 µg/disc [3]: 12 mm
- zone of inhibition at 30 µg/disc [4]: 16 mm
- zone of inhibition at 30 µg/disc [5]: 11 mm
- zone of inhibition at 30 µg/disc [6]: 10 mm
- zone of inhibition at 30 µg/disc [7]: 18 mm
- zone of inhibition at 30 µg/disc [8]: 14 mm
- zone of inhibition at 30 µg/disc [9]: 32 mm

Compound: CC(=O)N1CCN(c2ccc(OCC3COC(Cn4ccnc4)(c4ccc(Cl)cc4Cl)O3)cc2)CC1 (stereo unspecified) [KETOCONAZOLE]
- zone of inhibition at 20 µg/disc [10]: 22 mm
- zone of inhibition at 20 µg/disc [11]: 21 mm
- zone of inhibition at 20 µg/disc [12]: 14 mm
- zone of inhibition at 20 µg/disc [13]: 24 mm
- zone of inhibition at 20 µg/disc [14]: 16 mm

Compound: CC1(C)S[C@@H]2[C@H](NC(=O)[C@H](N)c3ccccc3)C(=O)N2[C@H]1C(=O)O [AMPICILLIN]
- zone of inhibition at 10 µg/disc [15]: 12 mm
- zone of inhibition at 10 µg/disc [16]: 14 mm
- zone of inhibition at 10 µg/disc [17]: 21 mm
- zone of inhibition at 10 µg/disc [18]: 32 mm
- zone of inhibition at 10 µg/disc [19]: 12 mm
- zone of inhibition at 10 µg/disc [20]: 16 mm
- zone of inhibition at 10 µg/disc [21]: 12 mm
- zone of inhibition at 10 µg/disc [22]: 16 mm
- zone of inhibition at 10 µg/disc [23]: 10 mm

Compound: GENTAMICIN
- MIC [24]: 12.5 µg/mL
- MIC [25]: 25 µg/mL
- MIC [26]: 6.25 µg/mL
- MIC [27]: 25 µg/mL
- MIC [28]: 6.25 µg/mL
- MIC [29]: 6.25 µg/mL
- MIC [30]: 6.25 µg/mL
- MIC [31]: 6.25 µg/mL
- MIC [32]: 12.5 µg/mL

Compound: CN(C)[C@@H]1C(O)=C(C(N)=O)C(=O)[C@@]2(O)C(O)=C3C(=O)c4c(O)cccc4[C@@](C)(O)[C@H]3C[C@@H]12 [TETRACYCLINE]
- zone of inhibition at 30 µg/disc [1]: 30 mm
- zone of inhibition at 30 µg/disc [2]: 34 mm
- zone of inhibition at 30 µg/disc [3]: 26 mm
- zone of inhibition at 30 µg/disc [4]: 28 mm
- zone of inhibition at 30 µg/disc [5]: 24 mm
- zone of inhibition at 30 µg/disc [6]: 28 mm
- zone of inhibition at 30 µg/disc [7]: 26 mm
- zone of inhibition at 30 µg/disc [8]: 25 mm
- zone of inhibition at 30 µg/disc [9]: 22 mm
